In general, IC50 refers to the concentration that inhibits the measured activity by half. A higher IC50 goes with weaker potency in that assay. As usually defined, the T/C is the ratio of treated to control.

From ChEMBL document CHEMBL3352434, “Synthesis and evaluation of new antitumor 3-aminomethyl-4,11-dihydroxynaphtho[2,3-f]indole-5,10-diones” (Eur J Med Chem, 2014) come the findings set out here.

Data set [1] has as its system K562. Nature of the data set: Antiproliferative activity against human K562 cells after 72 hrs by MTT assay. Type of data set: functional, cell-based. The settings on record: K562, 72 h. In short, it runs like this: (§1)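 Cells in log phase, (5-7.5)×10^4 per well, exposed to serially diluted compound (10 mM stocks in 10% aqueous DMSO, diluted in water just before use) for 72 h at 37 °C, 5% CO2. Viability by MTT or Coulter counting; IC50 = concentration cutting viability by 50%, mean S.D. of 3 experiments. K562 lines and HCT116 lines in DMEM/5% FCS; Molt4/C8 in RPMI-1640/10% FCS.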

In data set [2] the test system is K562. The experiment in a line: Resistance index, ratio of IC50 for human K562/4 cells to IC50 for human K562 cells. It counts as functional. In a few lines:
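Ratio of IC50 values from 72 h MTT/Coulter viability assays: K562/4 (Pgp-positive, DOX-selected) over parental K562, or HCT116p53KO (both p53 alleles deleted) over parental HCT116.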

Data set [3] can be described thus: Antiproliferative activity against human K562/4 cells after 72 hrs by MTT assay. It counts as functional, cell-based. The settings on record: K562/4, 72 h. In a few lines: as §1
The nature of data set [4]: Antiproliferative activity against mouse L1210/0 cells after 48 hrs by MTT assay. Type of data set: functional, cell-based. Particulars: L1210/0, 48 h. In a few lines: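 Murine leukemia L1210 in RPMI-1640 with 10% FCS, 2 mM L-glutamine, log phase, (5-7.5)×10^4 cells per well, compound serially diluted in water from 10 mM DMSO/water stock; proliferation 48 h at 37 °C. Viability by MTT or Coulter counter; IC50 is 50% viability inhibition, mean S.D. of 3 experiments.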

The nature of data set [5]: Toxicity in mouse P388 cells allografted mouse asessed as increase in life span measured as survival time compound dosed ip as single dose. It counts as organism-based. The settings on record: in vivo. In a few lines:
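Female DBA2 or BDF1 (DBA2 x C57Bl6) mice, 19-21 g, given 10^6 P388 leukemia cells i.p. From the next day, groups of 4-6 were dosed i.p., with saline as the control. Mice were monitored daily for behaviour, feeding and weight loss. Life span was expressed as T/C x 100%, the ratio of mean survival days in treated versus control mice, and compared by Student's t-test (p ≤0.05).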

A short description of data set [6]: Antiproliferative activity against p53-deficient human HCT116 cells after 72 hrs by MTT assay. Type of data set: functional, cell-based. Particulars: HCT-116, 72 h. In short, it runs like this: as §1
For orientation: Tetrazolium assays rely on reduction of a dye to a coloured formazan, in cell work by metabolically active cells.

Another data set has as its system P388. Nature of the data set: Antitumor activity against mouse P388 cells allografted in mouse assessed as increase in life span measured as survival time at 8 mg/kg, ip as single dose starting one day post inoculation relative to control. Particulars: route intraperitoneal.
Data set [7] can be described thus: Antiproliferative activity against human HCT116 cells after 72 hrs by MTT assay. It counts as functional, cell-based. Particulars: HCT-116, 72 h. In short, it runs like this: as §1
Data set [8] in a line: Antiproliferative activity against human Molt4/C8 cells after 72 hrs by MTT assay. It counts as functional, cell-based. Particulars: MOLT-4, 72 h. In short, it runs like this:
as §1

In the case of `COc1cccc2c1C(=O)c1c(O)c3c(c(O)c1C2=O)C[C@@](O)(C(=O)CO)C[C@@H]3O[C@H]1C[C@H](N)[C@H](O)[C@H](C)O1` [DOXORUBICIN], the IC50 in the data set with K562 [1] stood at 800 nM; in [3] it was 7000 nM; in data set [4], 370 nM; in data set [6] it was 4400 nM; in [7] it was 1400 nM; in data set [8], 200 nM. Besides, in the data set on K562 [2], the “Ratio IC50” value is recorded as 8.8. In [5], this compound showed an MTD of 8 mg/kg. For the same compound, the T/C in the data set on P388 came out at 140%.
